The results in this text go back to ChEMBL document CHEMBL1133174, “Disubstituted indazoles as potent antagonists of the integrin alpha(v)beta(3)” (J Med Chem, 2000).

One may read the IC50 as the concentration needed to halve the response being measured. A high value points to a need for much substance.

The first assay deals with Integrin alpha-IIb/beta-3 (Homo sapiens, UniProt P05106+P08514). The assay can be described thus: Inhibition of aggregation of human gel-purified platelets (GPIIbIIIa GPP). Type of assay: functional. The gist of the method: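 Human platelets from healthy-volunteer platelet-rich plasma were gel-purified on sepharose and used at 2×10^8 platelets/mL with 1 mM CaCl2 and 1 mg/mL fibrinogen. Aggregation was measured with or without compound at several concentrations and IC50 calculated. Values are single determinations.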
Integrin alpha-IIb/beta-3, sequence (P05106 27-788 limits assumed): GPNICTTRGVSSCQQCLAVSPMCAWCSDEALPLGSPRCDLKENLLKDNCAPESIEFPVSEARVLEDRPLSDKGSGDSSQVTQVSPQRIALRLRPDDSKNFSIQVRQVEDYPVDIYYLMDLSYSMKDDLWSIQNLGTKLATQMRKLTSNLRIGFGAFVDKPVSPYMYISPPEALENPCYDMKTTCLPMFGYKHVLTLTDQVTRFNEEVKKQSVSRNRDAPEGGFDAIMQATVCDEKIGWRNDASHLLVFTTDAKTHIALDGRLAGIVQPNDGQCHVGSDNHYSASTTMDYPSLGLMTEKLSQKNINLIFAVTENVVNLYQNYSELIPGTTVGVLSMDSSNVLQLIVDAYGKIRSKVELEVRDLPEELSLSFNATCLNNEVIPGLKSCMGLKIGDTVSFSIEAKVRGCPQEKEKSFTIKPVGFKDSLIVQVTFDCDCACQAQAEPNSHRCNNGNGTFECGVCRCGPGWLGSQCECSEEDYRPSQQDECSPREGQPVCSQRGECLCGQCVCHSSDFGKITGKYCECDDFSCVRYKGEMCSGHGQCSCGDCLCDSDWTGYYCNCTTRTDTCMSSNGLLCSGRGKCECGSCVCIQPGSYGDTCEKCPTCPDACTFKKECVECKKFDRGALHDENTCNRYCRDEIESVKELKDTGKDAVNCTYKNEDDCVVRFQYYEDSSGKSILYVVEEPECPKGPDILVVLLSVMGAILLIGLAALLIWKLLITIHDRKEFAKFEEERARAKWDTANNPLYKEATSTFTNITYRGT
Integrin alpha-IIb/beta-3, sequence (P08514 32-887 limits assumed): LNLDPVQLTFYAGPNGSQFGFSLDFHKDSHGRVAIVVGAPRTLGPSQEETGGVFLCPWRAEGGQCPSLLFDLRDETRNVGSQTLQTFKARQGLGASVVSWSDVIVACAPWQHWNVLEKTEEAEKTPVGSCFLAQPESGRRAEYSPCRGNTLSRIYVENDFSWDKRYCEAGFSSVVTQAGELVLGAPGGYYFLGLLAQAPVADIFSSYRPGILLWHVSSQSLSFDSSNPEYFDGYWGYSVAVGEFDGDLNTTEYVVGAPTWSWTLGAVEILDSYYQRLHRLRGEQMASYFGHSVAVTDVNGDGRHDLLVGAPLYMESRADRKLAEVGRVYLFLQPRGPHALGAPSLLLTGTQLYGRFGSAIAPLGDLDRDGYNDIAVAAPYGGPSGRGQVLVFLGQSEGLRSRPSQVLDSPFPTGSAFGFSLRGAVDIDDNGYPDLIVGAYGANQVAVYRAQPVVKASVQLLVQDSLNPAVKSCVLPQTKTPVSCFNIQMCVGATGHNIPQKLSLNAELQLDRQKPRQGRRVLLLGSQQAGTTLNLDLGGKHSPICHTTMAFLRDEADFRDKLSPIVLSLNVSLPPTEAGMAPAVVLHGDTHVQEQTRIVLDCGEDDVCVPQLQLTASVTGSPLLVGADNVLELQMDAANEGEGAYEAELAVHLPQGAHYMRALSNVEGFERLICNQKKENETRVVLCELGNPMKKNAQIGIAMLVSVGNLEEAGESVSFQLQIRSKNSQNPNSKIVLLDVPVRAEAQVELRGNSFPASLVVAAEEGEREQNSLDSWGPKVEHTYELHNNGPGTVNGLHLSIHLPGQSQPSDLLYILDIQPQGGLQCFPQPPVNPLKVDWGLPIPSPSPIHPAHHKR
Integrin alpha-IIb/beta-3, sequence (P08514 891-1039 limits assumed): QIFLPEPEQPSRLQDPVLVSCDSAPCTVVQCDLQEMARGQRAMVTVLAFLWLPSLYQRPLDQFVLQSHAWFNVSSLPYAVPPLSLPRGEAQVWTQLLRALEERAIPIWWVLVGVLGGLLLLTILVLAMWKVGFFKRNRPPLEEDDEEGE
With `Cc1cc(C)c(S(=O)(=O)N[C@@H](CNC(=O)C2=NOC(CCCC(=O)Nc3ncc[nH]3)C2)C(=O)O)c(C)c1` (some centres undefined), the IC50 was 61000 nM.

The target of a further assay is T1, Integrin alpha-V/beta-3 (Homo sapiens, UniProt P05106+P06756). The assay can be described thus: Inhibitory activity against beta-3-transfected 293 cells using alphaV-beta3 antagonism assay. Type of assay: functional, cell-based, HEK293. The gist of the method: (§1)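 Fibrinogen-coated plates were blocked with BSA in PBS. HEK293 cells expressing human β3 subunit were preincubated 15 min at 37 °C with or without compound, then allowed to adhere for 60 min. Nonadherent cells were washed off with PBS, adherent cells lysed, and β-galactosidase activity read. IC50 was derived from standard curves and reported ± SEM.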
T1 sequence (P05106 27-788 limits assumed): as the sequence (P05106 27-788 limits assumed) above
T1 sequence (P06756 31-889 limits assumed): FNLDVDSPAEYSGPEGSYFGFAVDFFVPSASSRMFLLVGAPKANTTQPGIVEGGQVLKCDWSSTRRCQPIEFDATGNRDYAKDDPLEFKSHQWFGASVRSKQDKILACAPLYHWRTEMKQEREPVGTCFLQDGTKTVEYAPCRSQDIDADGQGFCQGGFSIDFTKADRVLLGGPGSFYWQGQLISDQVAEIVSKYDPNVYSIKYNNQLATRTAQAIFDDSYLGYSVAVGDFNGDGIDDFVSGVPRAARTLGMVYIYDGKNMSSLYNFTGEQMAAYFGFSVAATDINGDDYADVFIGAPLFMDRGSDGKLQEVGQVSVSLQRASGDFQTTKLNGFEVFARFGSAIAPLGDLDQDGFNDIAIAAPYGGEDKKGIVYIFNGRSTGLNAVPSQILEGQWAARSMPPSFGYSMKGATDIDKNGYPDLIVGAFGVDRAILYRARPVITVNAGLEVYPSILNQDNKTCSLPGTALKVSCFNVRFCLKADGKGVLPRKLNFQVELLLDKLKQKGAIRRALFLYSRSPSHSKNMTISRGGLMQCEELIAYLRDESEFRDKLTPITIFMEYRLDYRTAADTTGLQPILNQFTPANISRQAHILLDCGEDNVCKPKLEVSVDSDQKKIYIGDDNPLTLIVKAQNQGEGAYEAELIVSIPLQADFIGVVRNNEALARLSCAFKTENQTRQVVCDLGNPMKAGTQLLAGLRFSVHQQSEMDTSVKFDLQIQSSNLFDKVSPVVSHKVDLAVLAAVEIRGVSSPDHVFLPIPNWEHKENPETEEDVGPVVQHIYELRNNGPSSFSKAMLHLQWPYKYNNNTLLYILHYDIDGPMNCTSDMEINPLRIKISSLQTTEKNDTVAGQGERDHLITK
T1 sequence (P06756 891-1048 limits assumed): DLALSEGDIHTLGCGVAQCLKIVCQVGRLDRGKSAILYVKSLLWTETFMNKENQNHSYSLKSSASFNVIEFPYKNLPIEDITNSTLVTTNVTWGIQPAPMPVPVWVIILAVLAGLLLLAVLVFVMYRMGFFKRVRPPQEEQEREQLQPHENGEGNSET
The compound `Cc1cc(C)c(S(=O)(=O)N[C@@H](CNC(=O)c2cccc3c2cnn3CCCNc2ncc[nH]2)C(=O)O)c(C)c1` gave an IC50 of 25 nM. Turning to `O=C(N[C@@H](CNC(=O)c1ccc2c(cnn2CCNC2=NCCN2)c1)C(=O)O)OCc1ccccc1`, the IC50 was > 1000 nM. Regarding `O=C(N[C@@H](CNC(=O)c1ccc2nn(CCCNC3=NCCN3)cc2c1)C(=O)O)OCc1ccccc1`, the IC50 was > 1000 nM.

As to `O=C(N[C@H](CNC(=O)c1ccc2cnn(CCCNC3=NCCN3)c2c1)C(=O)O)OCc1ccccc1`, the IC50 was > 1000 nM. `O=C(N[C@@H](CNC(=O)c1cccc2c1cnn2CCCNC1=NCCN1)C(=O)O)OCc1ccccc1`: the IC50 was > 1000 nM.

Regarding `O=C(N[C@@H](CNC(=O)c1ccc2c(cnn2CCCCNC2=NCCN2)c1)C(=O)O)OCc1ccccc1`, the IC50 is > 1000 nM. Turning to `O=C(N[C@H](CNC(=O)c1ccc2cn(CCCNC3=NCCN3)nc2c1)C(=O)O)OCc1ccccc1`, the IC50 is > 1000 nM. Take `O=C(N[C@@H](CNC(=O)c1ccc2c(cnn2CCCNC2=NCCN2)c1)C(=O)O)OCc1ccccc1`: half-maximal inhibition (IC50) was put at 460 nM.

In the next assay the target is T1, Integrin alpha-V/beta-3. Nature of the assay: Inhibitory activity against beta-3-transfected 293 cells using alpha-V beta-3 antagonism assay. Type of assay: functional, cell-based, HEK293. A digest of the protocol:
as §1
Turning to `Cc1cc(C)c(S(=O)(=O)N[C@@H](CC(=O)Nc2ccc3c(cnn3CCCNc3ccccn3)c2)C(=O)O)c(C)c1`, it took 840 nM to reach half-maximal inhibition (IC50). The same measure, in the same setting: then `CC(C)CCC(=O)N[C@@H](CNC(=O)c1ccc2c(cnn2CCCNc2ccccn2)c1)C(=O)O`, with > 1000 nM; and `O=C(NC[C@H](NS(=O)(=O)c1ccc2ccccc2c1)C(=O)O)c1ccc2c(cnn2CCCNc2ncc[nH]2)c1`, with 4.7 nM; and `O=C(NC[C@H](NS(=O)(=O)c1ccc(Cl)c(Cl)c1)C(=O)O)c1ccc2c(cnn2CCCNc2ncc[nH]2)c1`, with 10 nM. Still for that read-out and setting: with `Cc1cc(C)c(S(=O)(=O)N[C@@H](CNC(=O)c2ccc3c(cnn3CCCNc3cc[nH]n3)c2)C(=O)O)c(C)c1` the figure was > 1000 nM. The same measure, in the same setting: with `O=C(O)CCNC(=O)c1ccc2c(cnn2CCCNc2ccccn2)c1` the figure was > 1000 nM; with `Cc1cc(C)c(S(=O)(=O)N[C@@H](CN(C)C(=O)c2ccc3c(cnn3CCCNc3ccccn3)c2)C(=O)O)c(C)c1`, > 1000 nM; with `CC(C)(C)c1ccc(S(=O)(=O)N[C@@H](CNC(=O)c2ccc3c(cnn3CCCNc3ncc[nH]3)c2)C(=O)O)cc1`, 120 nM. As for `O=C(N[C@@H](CNC(=O)c1ccc2c(cnn2CCCNc2ccccn2)c1)C(=O)O)OCc1ccccc1`, half-maximal inhibition (IC50) was put at 300 nM. Same read-out and setting: then `O=C(N[C@@H](CNC(=O)c1ccc2c(cnn2CCCNc2ncc[nH]2)c1)C(=O)O)OCc1ccccc1`, with 74 nM; and `O=C(NC[C@H](NS(=O)(=O)c1ccccc1)C(=O)O)c1ccc2c(cnn2CCCNc2ccccn2)c1`, with 120 nM; and `CC(=O)Nc1ccc(S(=O)(=O)N[C@@H](CNC(=O)c2ccc3c(cnn3CCCNc3ncc[nH]3)c2)C(=O)O)cc1`, with 150 nM. `O=C(NC[C@H](NS(=O)(=O)c1ccc(Cl)cc1)C(=O)O)c1ccc2c(cnn2CCCNc2ncc[nH]2)c1` returned an IC50 of 10 nM. For the compound `CC(C)CNS(=O)(=O)N[C@@H](CNC(=O)c1ccc2c(cnn2CCCNc2ccccn2)c1)C(=O)O`, the IC50 is > 1000 nM. Regarding `O=C(NC[C@H](NS(=O)(=O)c1cccc2ccccc12)C(=O)O)c1ccc2c(cnn2CCCNc2ncc[nH]2)c1`, 13 nM corresponded to half-maximal inhibition (IC50). Same read-out and setting: then `O=C(NC[C@H](NS(=O)(=O)NCc1ccccc1)C(=O)O)c1ccc2c(cnn2CCCNc2ccccn2)c1`, with 600 nM; and `O=C(NCc1ccccc1)N[C@@H](CNC(=O)c1ccc2c(cnn2CCCNc2ccccn2)c1)C(=O)O`, with > 1000 nM; and `O=C(Nc1ccccc1)N[C@@H](CNC(=O)c1ccc2c(cnn2CCCNc2ccccn2)c1)C(=O)O`, with > 1000 nM.

The compound `COc1ccc(S(=O)(=O)N[C@@H](CNC(=O)c2ccc3c(cnn3CCCNc3ncc[nH]3)c2)C(=O)O)cc1` displayed an IC50 of 26 nM. Same read-out and setting: with `Cc1cc(C)c(NS(=O)(=O)N[C@@H](CNC(=O)c2ccc3c(cnn3CCCNc3ccccn3)c2)C(=O)O)c(C)c1` the figure was 360 nM; with `O=C(O)CCNC(=O)c1ccc2c(cnn2CCCNc2ncc[nH]2)c1`, > 1000 nM. Same read-out and setting: with `CCCCS(=O)(=O)N[C@@H](CNC(=O)c1ccc2c(cnn2CCCNc2ccccn2)c1)C(=O)O` the figure was 360 nM; with `Cc1cc(C)c(S(=O)(=O)NCCNC(=O)c2ccc3c(cnn3CCCNc3ncc[nH]3)c2)c(C)c1`, > 1000 nM. The same measure, in the same setting: with `O=C(NC[C@H](NS(=O)(=O)c1ccccc1)C(=O)O)c1ccc2c(cnn2CCCNc2ncc[nH]2)c1` the figure was 44 nM. Turning to `Cc1cc(C)c(S(=O)(=O)N[C@@H](CNC(=O)c2ccc3c(cnn3CCCNc3ccccn3)c2)C(=O)O)c(C)c1`, it took 48 nM to reach half-maximal inhibition (IC50). `Cc1cc(C)c(S(=O)(=O)N[C@H](CNC(=O)c2ccc3c(cnn3CCCNc3ncc[nH]3)c2)C(=O)O)c(C)c1` came in with an IC50 of 290 nM. Same read-out and setting: then `O=C(NC[C@H](NS(=O)(=O)Cc1ccccc1)C(=O)O)c1ccc2c(cnn2CCCNc2ccccn2)c1`, with > 1000 nM; and `O=C(CCc1ccccc1)N[C@@H](CNC(=O)c1ccc2c(cnn2CCCNc2ccccn2)c1)C(=O)O`, with > 1000 nM. Still for that read-out and setting: then `O=C(NC[C@H](NS(=O)(=O)c1ccc(-c2ccccc2)cc1)C(=O)O)c1ccc2c(cnn2CCCNc2ncc[nH]2)c1`, with 35 nM.

Compound `Cc1cc(C)c(S(=O)(=O)N[C@@H](CNC(=O)c2ccc3c(cnn3CCCNc3ncc[nH]3)c2)C(=O)O)c(C)c1` yielded an IC50 of 2.3 nM. Compound `O=C(NC[C@H](NS(=O)(=O)c1c(Cl)cccc1Cl)C(=O)O)c1ccc2c(cnn2CCCNc2ncc[nH]2)c1` displayed an IC50 of 8.5 nM. Against the preceding compound, the IC50 is about 3.7-fold higher.

Take `Cc1cc(-c2ccccc2)cc(C)c1S(=O)(=O)N[C@@H](CNC(=O)c1ccc2c(cnn2CCCNc2ncc[nH]2)c1)C(=O)O`: the concentration for half-maximal inhibition (IC50) was 4.9 nM. Against the preceding compound, the IC50 is about 1.7-fold lower.

In the case of `O=C(O)C[C@H](NC(=O)c1ccc2c(cnn2CCCNc2ccccn2)c1)C(=O)NCCc1ccccc1`, the IC50 is > 1000 nM. On the same count and under the same terms, with `CC(C)COC(=O)N[C@@H](CNC(=O)c1ccc2c(cnn2CCCNc2ccccn2)c1)C(=O)O` the figure was 240 nM. Still for that read-out and setting: then `O=C(NC[C@H](NS(=O)(=O)Nc1ccccc1)C(=O)O)c1ccc2c(cnn2CCCNc2ccccn2)c1`, with 170 nM; and `Cc1cc(C)c(NC(=O)[C@H](CC(=O)O)NC(=O)c2ccc3c(cnn3CCCNc3ccccn3)c2)c(C)c1`, with > 1000 nM; and `O=C(NC[C@H](NS(=O)(=O)c1ccc(C(F)(F)F)cc1)C(=O)O)c1ccc2c(cnn2CCCNc2ncc[nH]2)c1`, with 52 nM. Turning to `Cc1ccc(S(=O)(=O)N[C@@H](CNC(=O)c2ccc3c(cnn3CCCNc3ncc[nH]3)c2)C(=O)O)cc1`, the concentration for half-maximal inhibition (IC50) turned out to be 16 nM. In turn, `Cc1cc(C)c(S(=O)(=O)N[C@@H](CNC(=O)c2ccc3c(cnn3CCC(=O)Nc3ncc[nH]3)c2)C(=O)O)c(C)c1` returned an IC50 of 56 nM.

The compound `Cc1cccc(C)c1S(=O)(=O)N[C@@H](CNC(=O)c1ccc2c(cnn2CCCNc2ncc[nH]2)c1)C(=O)O` had an IC50 of 10 nM.

A further assay deals with T1, Integrin alpha-V/beta-3. Nature of the assay: Inhibition of Vitronectin receptor (alpha V beta 3) binding. Type of assay: protein-complex assay.
Consider `Cc1cc(C)c(S(=O)(=O)N[C@@H](CNC(=O)c2cccc3c2cnn3CCCNc2ncc[nH]2)C(=O)O)c(C)c1`, for which the IC50 was < 0.1 nM. Still for that read-out and setting: then `O=C(N[C@@H](CNC(=O)c1ccc2c(cnn2CCNC2=NCCN2)c1)C(=O)O)OCc1ccccc1`, with 51 nM. The compound `O=C(N[C@@H](CNC(=O)c1ccc2nn(CCCNC3=NCCN3)cc2c1)C(=O)O)OCc1ccccc1` yielded an IC50 of 55 nM.

In the case of `O=C(N[C@H](CNC(=O)c1ccc2cnn(CCCNC3=NCCN3)c2c1)C(=O)O)OCc1ccccc1`, the IC50 is 1500 nM. Turning to `O=C(N[C@@H](CNC(=O)c1cccc2c1cnn2CCCNC1=NCCN1)C(=O)O)OCc1ccccc1`, the IC50 is 7.3 nM. This IC50 lies about 210-fold lower than the previous one. Consider `O=C(N[C@@H](CNC(=O)c1ccc2c(cnn2CCCCNC2=NCCN2)c1)C(=O)O)OCc1ccccc1`, for which the IC50 was 250 nM. Still for that read-out and setting: then `O=C(N[C@H](CNC(=O)c1ccc2cn(CCCNC3=NCCN3)nc2c1)C(=O)O)OCc1ccccc1`, with 25 nM.

For `O=C(N[C@@H](CNC(=O)c1ccc2c(cnn2CCCNC2=NCCN2)c1)C(=O)O)OCc1ccccc1`, the IC50 was 3.8 nM.

The next assay addresses T1, Integrin alpha-V/beta-3. Nature of the assay: Inhibition of adhesion of integrin beta-3-transfected HEK293 cells to fibrinogen. Type of assay: functional, cell-based. A digest of the protocol:
as §1
As for `Cc1cc(C)c(S(=O)(=O)N[C@@H](CNC(=O)c2ccc3c(cnn3CCCNC3=NCCCN3)c2)C(=O)O)c(C)c1`, inhibition was half-maximal at 28 nM (IC50). On to `Cc1cc(C)c(S(=O)(=O)N[C@@H](CNC(=O)c2ccc3c(cnn3CCCNC3=NCCN3)c2)C(=O)O)c(C)c1`, for which 70 nM corresponded to half-maximal inhibition (IC50).
